Test results published in ChEMBL document CHEMBL5247650, “New Dual Inhibitors of Bacterial Topoisomerases with Broad-Spectrum Antibacterial Activity and In Vivo Efficacy against Vancomycin-Intermediate Staphylococcus aureus” (J Med Chem, 2023).
pIC50: −log10 of the molar value. Values after ≈ are worked out from the molar mass of the structure shown. Active and inactive are the calls of the source. The rule behind the calls is not given here.

What was measured:
[1] = Inhibition of Escherichia coli DNA topoisomerase 4 relaxation
[2] = test system: Enterobacter cloacae; assay: Antibacterial activity against Enterobacter cloacae subsp. cloacae ATCC 13047 assessed as bacterial growth inhibition incubated for 18 hrs by microplate reader based analysis; format: functional
[3] = test system: Klebsiella pneumoniae; assay: Antibacterial activity against Klebsiella pneumoniae ATCC 10031 assessed as bacterial growth inhibition incubated for 18 hrs by microplate reader based analysis; format: functional
[4] = test system: Acinetobacter baumannii; assay: Antibacterial activity against Acinetobacter baumannii ATCC 17978 assessed as bacterial growth inhibition incubated for 18 hrs by microplate reader based analysis; format: functional
[5] = test system: Pseudomonas aeruginosa; assay: Antibacterial activity against Pseudomonas aeruginosa ATCC 27853 assessed as bacterial growth inhibition incubated for 18 hrs by microplate reader based analysis; format: functional
[6] = test system: Escherichia coli; assay: Antibacterial activity against Escherichia coli ATCC 25922 assessed as bacterial growth inhibition incubated for 18 hrs by microplate reader based analysis; format: functional
[7] = test system: Acinetobacter baumannii; assay: Antibacterial activity against clinical isolate Acinetobacter baumannii assessed as bacterial growth inhibition at 32 ug/ml by CLSI based broth microdilution method relative to control; format: functional
[8] = test system: Acinetobacter baumannii; assay: Antibacterial activity against clinical isolate Acinetobacter baumannii assessed as bacterial growth inhibition at 4 ug/ml by CLSI based broth microdilution method relative to control; format: functional, organism-based; conditions: dose 4.0 µg/ml
Method in brief: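 Hungarian clinical isolates and control strains were tested by the same CLSI broth microdilution procedure (MHBII, OD600 read-out after 18 h at 37 °C), run in 384-well plates.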

[9] = target: T1, Voltage-gated inwardly rectifying potassium channel KCNH2 (Homo sapiens, UniProt Q12809); assay: Inhibition of hERG channel expressed in HEK293 cells at -40 mV holding potential by whole-cell voltage clamp method; format: toxicity, cell-based
T1 sequence (Q12809 whole entry): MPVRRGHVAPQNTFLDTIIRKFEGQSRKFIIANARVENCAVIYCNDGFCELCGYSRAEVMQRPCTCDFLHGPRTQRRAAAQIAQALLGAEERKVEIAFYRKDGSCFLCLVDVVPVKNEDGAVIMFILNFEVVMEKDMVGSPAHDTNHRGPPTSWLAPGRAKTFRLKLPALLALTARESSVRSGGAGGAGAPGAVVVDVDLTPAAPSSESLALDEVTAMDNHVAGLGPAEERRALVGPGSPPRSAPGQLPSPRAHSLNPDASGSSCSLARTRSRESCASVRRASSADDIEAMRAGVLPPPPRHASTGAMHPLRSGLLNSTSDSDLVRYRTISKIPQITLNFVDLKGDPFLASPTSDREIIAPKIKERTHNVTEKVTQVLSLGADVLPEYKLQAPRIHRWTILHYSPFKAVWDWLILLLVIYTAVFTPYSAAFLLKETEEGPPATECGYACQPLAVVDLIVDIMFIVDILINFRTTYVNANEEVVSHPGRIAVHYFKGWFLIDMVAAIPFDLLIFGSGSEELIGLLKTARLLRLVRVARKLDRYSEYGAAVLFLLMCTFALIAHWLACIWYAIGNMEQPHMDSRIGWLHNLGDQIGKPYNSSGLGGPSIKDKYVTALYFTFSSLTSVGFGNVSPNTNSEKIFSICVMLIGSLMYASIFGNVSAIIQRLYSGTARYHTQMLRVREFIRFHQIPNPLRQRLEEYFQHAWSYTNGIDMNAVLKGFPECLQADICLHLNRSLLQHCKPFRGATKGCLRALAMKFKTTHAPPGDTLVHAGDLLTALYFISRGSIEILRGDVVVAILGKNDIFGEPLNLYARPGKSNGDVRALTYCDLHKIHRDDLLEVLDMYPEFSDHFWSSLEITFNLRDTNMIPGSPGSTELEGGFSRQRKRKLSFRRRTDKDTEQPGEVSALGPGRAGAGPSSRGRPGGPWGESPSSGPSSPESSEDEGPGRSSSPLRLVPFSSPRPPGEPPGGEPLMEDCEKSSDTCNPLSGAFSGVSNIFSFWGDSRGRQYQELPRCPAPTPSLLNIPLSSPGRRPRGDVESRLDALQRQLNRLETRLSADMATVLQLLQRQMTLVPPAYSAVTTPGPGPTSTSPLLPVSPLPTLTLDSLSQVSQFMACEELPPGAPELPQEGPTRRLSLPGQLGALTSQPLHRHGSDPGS

[10] = Hemolytic activity in human RBC assessed as hemolysis at 100 uM incubated for 45 mins under shaking condition by spectrophotometer analysis; format: toxicity, cell-based; conditions: erythrocyte
[11] = target: Sodium channel protein type 5 subunit alpha (Homo sapiens, UniProt Q14524); assay: Inhibition of Nav1.5 ion channel (unknown origin) expressed in CHO cells at 10 microM by patch-clamp method; format: cell-based
Chain of Sodium channel protein type 5 subunit alpha (Q14524 whole entry): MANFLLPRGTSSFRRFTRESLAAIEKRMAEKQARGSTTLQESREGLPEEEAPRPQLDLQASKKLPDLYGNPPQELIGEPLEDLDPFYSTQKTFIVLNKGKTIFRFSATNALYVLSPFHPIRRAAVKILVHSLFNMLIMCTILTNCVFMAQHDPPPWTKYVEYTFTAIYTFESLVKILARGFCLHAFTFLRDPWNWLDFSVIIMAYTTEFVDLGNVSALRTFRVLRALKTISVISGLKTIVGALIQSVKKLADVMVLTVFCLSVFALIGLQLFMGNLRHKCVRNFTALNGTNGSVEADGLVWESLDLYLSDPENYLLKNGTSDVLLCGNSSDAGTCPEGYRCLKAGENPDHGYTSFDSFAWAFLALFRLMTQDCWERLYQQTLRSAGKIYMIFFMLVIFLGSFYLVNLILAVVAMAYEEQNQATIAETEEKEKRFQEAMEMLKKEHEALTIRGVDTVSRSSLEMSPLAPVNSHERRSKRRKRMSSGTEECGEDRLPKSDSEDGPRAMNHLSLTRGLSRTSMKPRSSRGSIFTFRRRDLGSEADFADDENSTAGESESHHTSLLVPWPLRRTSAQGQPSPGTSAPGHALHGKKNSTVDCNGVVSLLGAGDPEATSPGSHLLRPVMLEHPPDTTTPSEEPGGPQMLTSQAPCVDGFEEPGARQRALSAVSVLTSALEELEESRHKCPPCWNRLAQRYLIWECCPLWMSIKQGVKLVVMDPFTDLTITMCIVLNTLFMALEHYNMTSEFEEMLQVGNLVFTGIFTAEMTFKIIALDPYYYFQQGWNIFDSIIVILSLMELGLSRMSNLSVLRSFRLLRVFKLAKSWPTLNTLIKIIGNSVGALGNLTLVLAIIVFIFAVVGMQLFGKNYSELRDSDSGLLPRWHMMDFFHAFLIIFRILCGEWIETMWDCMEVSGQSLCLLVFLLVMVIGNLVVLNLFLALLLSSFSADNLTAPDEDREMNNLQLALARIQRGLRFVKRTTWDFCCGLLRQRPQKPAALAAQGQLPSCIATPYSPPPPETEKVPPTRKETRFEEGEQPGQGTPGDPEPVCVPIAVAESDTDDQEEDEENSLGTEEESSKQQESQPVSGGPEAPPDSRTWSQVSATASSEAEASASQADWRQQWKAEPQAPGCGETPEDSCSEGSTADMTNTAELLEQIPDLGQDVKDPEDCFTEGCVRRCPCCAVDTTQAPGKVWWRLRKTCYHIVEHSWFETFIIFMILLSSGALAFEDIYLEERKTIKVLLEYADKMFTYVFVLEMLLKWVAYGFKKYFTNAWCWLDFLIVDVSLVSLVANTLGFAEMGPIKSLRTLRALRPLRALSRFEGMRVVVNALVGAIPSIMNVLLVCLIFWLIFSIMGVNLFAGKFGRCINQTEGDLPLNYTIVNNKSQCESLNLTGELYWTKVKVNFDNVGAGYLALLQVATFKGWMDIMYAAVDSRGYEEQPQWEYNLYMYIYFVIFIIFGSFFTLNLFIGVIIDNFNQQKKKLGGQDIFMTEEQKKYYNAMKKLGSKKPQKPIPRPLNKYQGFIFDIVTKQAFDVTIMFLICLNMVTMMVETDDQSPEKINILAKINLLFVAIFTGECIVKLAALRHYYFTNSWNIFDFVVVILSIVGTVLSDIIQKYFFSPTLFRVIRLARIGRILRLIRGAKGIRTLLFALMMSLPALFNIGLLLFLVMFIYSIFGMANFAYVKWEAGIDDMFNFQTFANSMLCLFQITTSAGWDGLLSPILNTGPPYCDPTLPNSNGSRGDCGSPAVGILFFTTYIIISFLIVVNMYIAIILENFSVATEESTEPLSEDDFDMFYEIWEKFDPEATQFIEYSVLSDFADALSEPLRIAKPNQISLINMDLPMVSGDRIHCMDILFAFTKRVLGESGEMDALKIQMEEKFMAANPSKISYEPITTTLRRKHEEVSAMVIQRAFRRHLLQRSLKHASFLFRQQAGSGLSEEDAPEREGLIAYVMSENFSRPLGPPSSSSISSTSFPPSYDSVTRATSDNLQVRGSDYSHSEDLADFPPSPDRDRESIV

[12] = target: T1, Voltage-gated inwardly rectifying potassium channel KCNH2; assay: Inhibition of hERG potassium ion channel expressed in CHO cells at 50 microM by patch-clamp method; format: toxicity, cell-based
[13] = test system: HepG2; assay: Cytotoxicity against human HepG2 cells assessed as reduction in cell growth upto 100 uM incubated for 72 hrs in absence of fetal bovine serum by MTS assay; format: toxicity, cell-based; conditions: hepg2, 72 h
[14] = test system: MCF7; assay: Cytotoxicity against human MCF7 cells assessed as reduction in cell growth upto 100 uM incubated for 72 hrs in absence of fetal bovine serum by MTS assay; format: toxicity, cell-based; conditions: mcf7, 72 h
[15] = test system: HepG2; assay: Cytotoxicity against human HepG2 cells assessed as reduction in cell growth upto 100 uM incubated for 72 hrs by MTS assay; format: toxicity, cell-based; conditions: hepg2, 72 h
[16] = Genotoxicity in CHO-K1 cells upto 100 uM incubated for 24 hrs in absence of rat liver S9 fraction by micronucleus test; format: toxicity, cell-based, Cricetulus griseus; conditions: chinese hamster, cho-k1, 24 h
[17] = Genotoxicity in CHO-K1 cells up to 50 uM incubated for 24 hrs in presence of rat liver S9 fraction by micronucleus test; format: toxicity, subcellular, Cricetulus griseus; conditions: chinese hamster, s9, 24 h
[18] = test system: HepG2; assay: Mitotoxicity in human HepG2 cells upto 1000 uM incubated for 24 hrs by glu/gal assay; format: toxicity, cell-based; conditions: hepg2, 24 h
[19] = test system: MCF7; assay: Cytotoxicity against human MCF7 cells assessed as reduction in cell growth upto 100 uM incubated for 72 hrs by MTS assay; format: toxicity, cell-based; conditions: mcf7, 72 h
[20] = Metabolic stability in human liver microsomes assessed as intrinsic clearance […] at 1 uM measured upto 60 mins by LC-MS/MS analysis; format: ADME, Microsome; conditions: 1 h
Method in brief: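 Pooled human liver microsomes at 0.5 mg/mL in 100 mM KPO4 pH 7.4, compound at 1 μM final. Started with 1 mM NADPH; sampled at 0, 5, 10, 20, 40 and 60 min. Quenched with cold acetonitrile plus internal standard; parent remaining measured by LC–MS/MS. Intrinsic clearance calculated by the Obach approach with literature scaling factors.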

[21] = test system: Acinetobacter baumannii; assay: Antibacterial activity against multi-drug resistant Acinetobacter baumannii assessed as bacterial growth inhibition at 8 ug/ml by CLSI based broth microdilution method relative to control; format: functional; set-up: scale not given: the % may be the effect or the level left; conditions: dose 8 µg/ml
Method in brief: (§1)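 Panel of 100 A. baumannii strains of diverse geographic origin, 50 MDR and 50 non-MDR. Tested at a contract lab by broth microdilution following CLSI guidelines. Read-out is the percentage of strains inhibited at each concentration.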

[22] = test system: Acinetobacter baumannii; assay: Antibacterial activity against non multi-drug resistant Acinetobacter baumannii assessed as bacterial growth inhibition at 8 ug/ml by CLSI based broth microdilution method relative to control; format: functional; set-up: scale not given: the % may be the effect or the level left; conditions: dose 8 µg/ml; method in brief: as §1
[23] = test system: Acinetobacter baumannii; assay: Antibacterial activity against multi-drug resistant Acinetobacter baumannii assessed as bacterial growth inhibition by CLSI based broth microdilution method; format: functional
[24] = Thermodynamic solubility of compound in 100 mM PBS buffer at pH 7.4 incubated for 48 hrs under shaking condition by LC-MS/MS analysis; format: physicochemical; conditions: read-out: Therm_solubility
[25] = test system: Staphylococcus aureus; assay: Antibacterial activity against Vancomycin-intermediate Staphylococcus aureus ATCC 700699 assessed as bacterial growth inhibition incubated for 18 hrs by microplate reader based analysis; format: functional
[26] = test system: Enterococcus faecium; assay: Antibacterial activity against Enterococcus faecium ATCC 700221 assessed as bacterial growth inhibition incubated for 18 hrs by microplate reader based analysis; format: functional
[27] = test system: Staphylococcus aureus; assay: Antibacterial activity against Staphylococcus aureus ATCC 29213 assessed as bacterial growth inhibition incubated for 18 hrs by microplate reader based analysis; format: functional
[28] = test system: Staphylococcus aureus; assay: Antibacterial activity against Methicillin-resistant Staphylococcus aureus ATCC 43300 assessed as bacterial growth inhibition incubated for 18 hrs by microplate reader based analysis; format: functional
Method in brief: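 Cation-adjusted Mueller Hinton broth II; strains grown overnight on agar then broth at 37 °C. Two-fold 12-step serial dilutions from DMSO stocks (final DMSO at most 0.64%), 5 × 10^4 cells per well, three parallel replicates, 37 °C with 150 rpm shaking for 18 h.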

[29] = test system: Enterococcus faecalis; assay: Antibacterial activity against Enterococcus faecalis ATCC 29212 assessed as bacterial growth inhibition incubated for 18 hrs by microplate reader based analysis; format: functional
[30] = Inhibition of Acinetobacter baumannii topoisomerase 4 decatenation incubated for 30 mins in presence of ATP by ethidium bromide staining based analysis
[31] = target: Topoisomerase IV (Staphylococcus aureus, UniProt P0C1S7+P0C1U9); assay: Inhibition of Staphylococcus aureus topoisomerase 4 decatenation incubated for 30 mins in presence of ATP by ethidium bromide staining based analysis; format: protein-complex assay
Chain of Topoisomerase IV (P0C1U9 whole entry): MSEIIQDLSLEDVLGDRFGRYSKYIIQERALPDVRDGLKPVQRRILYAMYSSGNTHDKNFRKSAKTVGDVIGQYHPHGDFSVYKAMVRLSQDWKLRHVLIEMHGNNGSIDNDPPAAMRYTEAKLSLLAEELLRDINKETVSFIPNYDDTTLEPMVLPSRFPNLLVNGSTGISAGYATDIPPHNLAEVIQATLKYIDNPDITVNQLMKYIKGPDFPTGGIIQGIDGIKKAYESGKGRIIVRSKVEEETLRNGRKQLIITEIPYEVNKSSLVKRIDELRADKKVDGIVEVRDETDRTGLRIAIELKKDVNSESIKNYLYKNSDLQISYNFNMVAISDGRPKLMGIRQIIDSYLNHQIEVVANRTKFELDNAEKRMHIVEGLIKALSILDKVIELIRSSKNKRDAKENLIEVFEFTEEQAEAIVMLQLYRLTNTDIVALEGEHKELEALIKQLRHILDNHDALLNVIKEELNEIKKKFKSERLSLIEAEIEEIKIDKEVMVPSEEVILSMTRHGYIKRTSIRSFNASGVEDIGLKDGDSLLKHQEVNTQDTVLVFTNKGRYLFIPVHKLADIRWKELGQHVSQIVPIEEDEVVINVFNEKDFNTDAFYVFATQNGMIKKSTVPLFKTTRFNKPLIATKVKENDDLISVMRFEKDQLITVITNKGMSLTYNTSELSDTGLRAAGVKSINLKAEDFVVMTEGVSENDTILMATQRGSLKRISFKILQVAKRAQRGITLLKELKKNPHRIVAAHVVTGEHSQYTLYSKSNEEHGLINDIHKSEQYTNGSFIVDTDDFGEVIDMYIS
Chain of Topoisomerase IV (P0C1S7 whole entry): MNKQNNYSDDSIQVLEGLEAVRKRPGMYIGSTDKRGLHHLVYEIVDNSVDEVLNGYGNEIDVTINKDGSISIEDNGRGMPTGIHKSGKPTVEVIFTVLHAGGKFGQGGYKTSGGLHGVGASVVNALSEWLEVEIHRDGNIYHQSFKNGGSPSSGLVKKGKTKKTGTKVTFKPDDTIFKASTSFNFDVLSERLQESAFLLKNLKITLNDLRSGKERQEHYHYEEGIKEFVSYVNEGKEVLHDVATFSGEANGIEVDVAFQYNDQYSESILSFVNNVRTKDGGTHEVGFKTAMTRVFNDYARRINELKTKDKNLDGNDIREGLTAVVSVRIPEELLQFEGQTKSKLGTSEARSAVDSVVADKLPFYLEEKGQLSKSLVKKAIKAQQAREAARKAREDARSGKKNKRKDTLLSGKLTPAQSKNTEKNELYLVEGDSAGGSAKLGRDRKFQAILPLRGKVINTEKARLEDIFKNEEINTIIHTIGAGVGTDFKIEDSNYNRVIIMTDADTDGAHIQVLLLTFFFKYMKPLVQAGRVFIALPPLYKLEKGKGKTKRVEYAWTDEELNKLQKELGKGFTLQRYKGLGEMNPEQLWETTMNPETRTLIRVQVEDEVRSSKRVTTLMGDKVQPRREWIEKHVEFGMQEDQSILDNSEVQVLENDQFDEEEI

[32] = Inhibition of Pseudomonas aeruginosa topoisomerase 4 decatenation incubated for 30 mins in presence of ATP by ethidium bromide staining based analysis
[33] = target: DNA gyrase (Escherichia coli, UniProt P0AES4+P0AES6); assay: Inhibition of Escherichia coli DNA gyrase supercoiling; format: protein-complex assay
Method in brief: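 E. coli gyrase supercoiling measured in a high-throughput plate assay from a commercial kit. Seven inhibitor concentrations; IC50 fitted from the curve, mean of three independent experiments.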

[34] = Plasma protein binding in CD-1 mouse assessed as unbound fraction at 5 uM incubated for 4 hrs by equilibrium dialysis method; format: ADME, cell-free
Method in brief: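 Equilibrium dialysis in pooled male CD-1 mouse plasma. Compound at 5 μM (0.5% DMSO), two replicates, 4 h at 37 °C, sampled at 0 min and 4 h. Buffer and plasma aliquots were matrix-matched, quenched with acetonitrile/methanol (2:1) containing internal standard, and analysed by LC–MS/MS. Caffeine, verapamil and nicardipine served as binding controls.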

Cc1[nH]c(C(=O)Nc2nc3c(N4CCCC4)cc(C(=O)O)cc3s2)c(Cl)c1Cl
pIC50 [1]: > 7.00

Cc1[nH]c(C(=O)Nc2nc3c(N4CC[C@H](N(C)C)C4)cc(C(=O)O)cc3s2)c(Cl)c1Cl
pIC50 [1]: 6.92 | Activity [2]: inactive | Activity [3]: inactive | Activity [4]: inactive | Activity [5]: inactive | Activity [6]: inactive

C[C@H]1c2cccc(O)c2C(=O)C2=C(O)[C@]3(O)C(=O)C(C(N)=O)=C(O)[C@@H](N(C)C)[C@@H]3[C@@H](O)[C@@H]21 [DOXYCYCLINE]
inhibition at 32 µg/mL [7]: 100%

COLISTIN
inhibition [8]: Active

Cc1[nH]c(C(=O)Nc2nc3c(N4CCOCC4)cc(C(=O)O)cc3s2)c(Cl)c1Cl
inhibition (INH) [9]: Not Active | Activity [10]: Non-Toxic | inhibition (INH) [11]: Not Active | inhibition (INH) [12]: Not Active | Activity [13]: Non-Toxic | Activity [14]: Non-Toxic | Activity [15]: Non-Toxic | Activity [16]: Non-Toxic | Activity [17]: Non-Toxic | Activity [18]: Non-Toxic | Activity [19]: Non-Toxic | CLint [20]: 13 µL/min

CN(C)c1cc(NC(=O)CNC(C)(C)C)c(O)c2c1C[C@H]1C[C@H]3[C@H](N(C)C)C(O)=C(C(N)=O)C(=O)[C@@]3(O)C(O)=C1C2=O [TIGECYCLINE]
Activity [21]: 100% | Activity [22]: 100% | MIC [23]: > 16 µg/mL

Cc1[nH]c(C(=O)Nc2nc3c(N4[C@@H]5CC[C@H]4COC5)cc(C(=O)O)cc3s2)c(Cl)c1Cl
pIC50 [1]: 6.85 | solubility thermodynamic at 48 h [24]: 0.26 µM (≈ 0.125 µg/mL)

Cc1[nH]c(C(=O)Nc2nc3c(N4CCNCC4)cc(C(=O)O)cc3s2)c(Cl)c1Cl
Activity [2]: inactive | Activity [3]: inactive | Activity [4]: inactive | Activity [5]: inactive | Activity [6]: inactive

Cc1[nH]c(C(=O)Nc2nc3c(N4CCOCC4)cc(C(=O)O)cc3s2)cc1Cl
Activity [25]: Active | Activity [26]: Active | Activity [27]: Active | Activity [28]: Active | Activity [29]: Active

Cc1[nH]c(C(=O)Nc2nc3c(N4CCC(O)CC4)cc(C(=O)O)cc3s2)c(Cl)c1Cl
Activity [2]: inactive | Activity [4]: inactive | Activity [5]: inactive | Activity [6]: inactive

COCCCNc1cc(C(=O)O)cc2sc(NC(=O)c3[nH]c(C)c(Cl)c3Cl)nc12.N
MIC [26]: < 0.0312 µg/mL | MIC [29]: < 0.0312 µg/mL

Cc1[nH]c(C(=O)Nc2nc3c(N4CCC(=S)CC4)cc(C(=O)O)cc3s2)c(Cl)c1Cl
pIC50 [1]: > 7.00

Cc1[nH]c(C(=O)Nc2nc3c(N4C[C@H]5CC[C@@H](C4)O5)cc(C(=O)O)cc3s2)c(Cl)c1Cl
MIC [2]: 16 µg/mL (≈ 33.2 µM)

CO[C@@H]1[C@@H](OC(N)=O)[C@@H](O)[C@H](Oc2ccc3c(O)c(NC(=O)c4ccc(O)c(CC=C(C)C)c4)c(=O)oc3c2C)OC1(C)C [NOVOBIOCIN]
pIC50 [30]: 5.02 | pIC50 [31]: 4.88 | pIC50 [32]: 5.08

Cc1[nH]c(C(=O)Nc2nc3c(N4CCOC[C@@H]4C)cc(C(=O)O)cc3s2)c(Cl)c1Cl
pIC50 [33]: 7.77

Cc1[nH]c(C(=O)Nc2nc3c(N4CC[C@H](N)C4)cc(C(=O)O)cc3s2)c(Cl)c1Cl
pIC50 [1]: > 7.00 | Activity [2]: inactive | Activity [4]: inactive | Activity [5]: inactive | Activity [6]: inactive

Cc1[nH]c(C(=O)Nc2nc3c(N4CCOC4=O)cc(C(=O)O)cc3s2)c(Cl)c1Cl
pIC50 [1]: 6.92

Cc1[nH]c(C(=O)Nc2nc3c(N4CCOC[C@H]4C)cc(C(=O)O)cc3s2)c(Cl)c1Cl
fraction unbound at 4 h, 5 µM [34]: 0.011

Cc1[nH]c(C(=O)Nc2nc3c(CN4CCOCC4)cc(C(=O)O)cc3s2)c(Cl)c1Cl
pIC50 [1]: 6.92 | Activity [2]: inactive | Activity [3]: inactive | Activity [4]: inactive | Activity [5]: inactive | Activity [6]: inactive
